How the values were obtained:
Myzus persicae = assay: Antifeedant effect against Myzus persicae assessed as inhibition index at 100 ug/cm2 relative to control; type: functional; parameters: scale not given: the % may be the effect or the level left
Method in brief: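 Choice settling test on apterous adult M. persicae: 20 boxes of 10 aphids per treatment. Settling inhibition %SI = [1 − (%aphids on treated/%aphids on control surface)] × 100.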

Salmonella typhimurium [1] = assay: Mutagenic activity in Salmonella Typhimurium TA100 assessed as number of revertants at 100 ug/plate in presence of Wistar rat S9 liver homogenate; type: toxicity, organism-based, Liver S9 fraction; details: salmonella enterica subsp. enterica serovar typhimurium
Method in brief: (§1)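 Salmonella/microsome plate test, with or without S9 from livers of male Wistar rats (~200 g). Strain markers and spontaneous revertant counts were routinely verified. Revertants are reported as mean ± standard error of triplicate plates. Strain-specific positive controls were used, with 2-aminoanthracene for all strains when S9 was present.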

[2] = tested on: Leptinotarsa decemlineata; assay: Antifeedant effect against Leptinotarsa decemlineata assessed as feeding reduction at 100 ug/cm2 relative to control; type: functional; parameters: scale not given: the % may be the effect or the level left
Method in brief: (§2)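 Choice test on leaf disks using adult L. decemlineata or newly emerged fifth-instar S. littoralis larvae. Five to 10 plates per treatment, three insects each. Uneaten leaf-disk area was measured by scanner. %FR = [1 − (treatment/control consumption)] × 100 per arena. Where FR exceeded 50%, EC50 was taken from linear regression of %FR on log dose.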

[3] = tested on: Leptinotarsa decemlineata; assay: Antifeedant effect against Leptinotarsa decemlineata assessed as feeding reduction; type: functional, organism-based; method in brief: as §2
Spodoptera littoralis [4] = assay: Antifeedant effect against Spodoptera littoralis L6 larvae assessed as relative consumption rate at 10 ug, po after 72 hrs; type: functional
Method in brief: (§3)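 Preweighed, newly emerged S. littoralis L6 larvae (20 per experiment) were orally cannulated with 10 µg in 2 µL DMSO; controls got solvent alone. Relative consumption and growth rates were calculated at 72 h on a dry-weight basis. Log-transformed weights were analysed by ANOVA with LSD tests.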

Spodoptera littoralis [5] = assay: Antifeedant effect against Spodoptera littoralis L6 larvae assessed as relative growth rate at 10 ug, po after 72 hrs; type: functional; method in brief: as §3
[6] = tested on: Leptinotarsa decemlineata; assay: Insecticidal activity against Leptinotarsa decemlineata assessed as mortality at 5 ug by hemolymph injection after 72 hrs; type: functional
Method in brief: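 Adult L. decemlineata (20 beetles) were injected with 5 µg in DMSO through the metepimeron suture of the thorax. Beetles were kept on potato leaves. Symptoms and mortality were recorded up to 3 days, analysed by contingency tables and Abbott-corrected.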

Salmonella typhimurium [7] = assay: Mutagenic activity in Salmonella Typhimurium TA98 assessed as number of revertants at 0.1 ug/plate in absence of Wistar rat S9 liver homogenate; type: toxicity, organism-based; details: salmonella enterica subsp. enterica serovar typhimurium; method in brief: as §1
Salmonella typhimurium [8] = assay: Mutagenic activity in Salmonella Typhimurium TA98 assessed as number of revertants at 1 ug/plate in absence of Wistar rat S9 liver homogenate; type: toxicity, organism-based; details: salmonella enterica subsp. enterica serovar typhimurium; method in brief: as §1
Salmonella typhimurium [9] = assay: Mutagenic activity in Salmonella Typhimurium TA98 assessed as number of revertants at 10 ug/plate in absence of Wistar rat S9 liver homogenate; type: toxicity, organism-based; details: salmonella enterica subsp. enterica serovar typhimurium; method in brief: as §1
Salmonella typhimurium [10] = assay: Mutagenic activity in Salmonella Typhimurium TA98 assessed as number of revertants at 20 ug/plate in absence of Wistar rat S9 liver homogenate; type: toxicity, organism-based; details: salmonella enterica subsp. enterica serovar typhimurium
Method in brief: (§4)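 Salmonella/microsome plate test (Ames) in strain TA98, with genetic markers and spontaneous revertant counts verified routinely. Run with and without S9 mix, the S9 being liver postmitochondrial supernatant from male Wistar rats of about 200 g. Doses ran from 0.01 to 100 µg/plate. Revertants are the mean of triplicate plates with standard error. Positive controls were 0.5 µg 4-nitroquinoline-N-oxide without S9 and 15 µg 2-aminoanthracene with S9.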

Salmonella typhimurium [11] = assay: Mutagenic activity in Salmonella Typhimurium TA98 assessed as number of revertants at 50 ug/plate in absence of Wistar rat S9 liver homogenate; type: toxicity, organism-based; details: salmonella enterica subsp. enterica serovar typhimurium; method in brief: as §4
Salmonella typhimurium [12] = assay: Mutagenic activity in Salmonella Typhimurium TA98 assessed as number of revertants at 100 ug/plate in absence of Wistar rat S9 liver homogenate; type: toxicity, organism-based; details: salmonella enterica subsp. enterica serovar typhimurium; method in brief: as §4
Salmonella typhimurium [13] = assay: Mutagenic activity in Salmonella Typhimurium TA98 assessed as number of revertants at 0.01 ug/plate in presence of Wistar rat S9 liver homogenate; type: toxicity, organism-based, Liver S9 fraction; details: salmonella enterica subsp. enterica serovar typhimurium; method in brief: as §1
Salmonella typhimurium [14] = assay: Mutagenic activity in Salmonella Typhimurium TA98 assessed as number of revertants at 0.1 ug/plate in presence of Wistar rat S9 liver homogenate; type: toxicity, organism-based, Liver S9 fraction; details: salmonella enterica subsp. enterica serovar typhimurium; method in brief: as §1
Salmonella typhimurium [15] = assay: Mutagenic activity in Salmonella Typhimurium TA98 assessed as number of revertants at 1 ug/plate in presence of Wistar rat S9 liver homogenate; type: toxicity, organism-based, Liver S9 fraction; details: salmonella enterica subsp. enterica serovar typhimurium; method in brief: as §1
Salmonella typhimurium [16] = assay: Mutagenic activity in Salmonella Typhimurium TA98 assessed as number of revertants at 10 ug/plate in presence of Wistar rat S9 liver homogenate; type: toxicity, organism-based, Liver S9 fraction; details: salmonella enterica subsp. enterica serovar typhimurium; method in brief: as §1
Salmonella typhimurium [17] = assay: Mutagenic activity in Salmonella Typhimurium TA98 assessed as number of revertants at 20 ug/plate in presence of Wistar rat S9 liver homogenate; type: toxicity, organism-based, Liver S9 fraction; details: salmonella enterica subsp. enterica serovar typhimurium; method in brief: as §4
Salmonella typhimurium [18] = assay: Mutagenic activity in Salmonella Typhimurium TA98 assessed as number of revertants at 50 ug/plate in presence of Wistar rat S9 liver homogenate; type: toxicity, organism-based, Liver S9 fraction; details: salmonella enterica subsp. enterica serovar typhimurium; method in brief: as §4
Salmonella typhimurium [19] = assay: Mutagenic activity in Salmonella Typhimurium TA98 assessed as number of revertants at 100 ug/plate in presence of Wistar rat S9 liver homogenate; type: toxicity, organism-based, Liver S9 fraction; details: salmonella enterica subsp. enterica serovar typhimurium; method in brief: as §4
Salmonella typhimurium [20] = assay: Mutagenic activity in Salmonella Typhimurium TA100 assessed as number of revertants at 0.01 ug/plate in absence of Wistar rat S9 liver homogenate; type: toxicity, organism-based; details: salmonella enterica subsp. enterica serovar typhimurium; method in brief: as §1
Salmonella typhimurium [21] = assay: Mutagenic activity in Salmonella Typhimurium TA100 assessed as number of revertants at 0.1 ug/plate in absence of Wistar rat S9 liver homogenate; type: toxicity, organism-based; details: salmonella enterica subsp. enterica serovar typhimurium; method in brief: as §1
Salmonella typhimurium [22] = assay: Mutagenic activity in Salmonella Typhimurium TA100 assessed as number of revertants at 1 ug/plate in absence of Wistar rat S9 liver homogenate; type: toxicity, organism-based; details: salmonella enterica subsp. enterica serovar typhimurium; method in brief: as §1
Salmonella typhimurium [23] = assay: Mutagenic activity in Salmonella Typhimurium TA100 assessed as number of revertants at 10 ug/plate in absence of Wistar rat S9 liver homogenate; type: toxicity, organism-based; details: salmonella enterica subsp. enterica serovar typhimurium; method in brief: as §1
Salmonella typhimurium [24] = assay: Mutagenic activity in Salmonella Typhimurium TA100 assessed as number of revertants at 20 ug/plate in absence of Wistar rat S9 liver homogenate; type: toxicity, organism-based; details: salmonella enterica subsp. enterica serovar typhimurium; method in brief: as §1

## CCCCCCCCCCCC[C@@H](O)[C@H]1CC[C@H]([C@H](O)CCCC[C@H](O)CCCCC[C@@H](O)CC2=CC(C)OC2=O)O1 (stereo not given in full) [ANNONACIN]
Myzus persicae
  Activity: <40%
Salmonella typhimurium [1]
  Activity: 88
[2]
  Activity: 93%
[3]
  EC50: 10 microg/cm2
Spodoptera littoralis [4]
  Activity: 20.53 mg
Spodoptera littoralis [5]
  Activity: 3.44 mg
[6]
  Activity: 29.68%
Salmonella typhimurium [7]
  Activity: 30
Salmonella typhimurium [8]
  Activity: 32
Salmonella typhimurium [9]
  Activity: 34
Salmonella typhimurium [10]
  Activity: 36
Salmonella typhimurium [11]
  Activity: 21
Salmonella typhimurium [12]
  Activity: 14
Salmonella typhimurium [13]
  Activity: 36
Salmonella typhimurium [14]
  Activity: 21
Salmonella typhimurium [15]
  Activity: 27
Salmonella typhimurium [16]
  Activity: 19
Salmonella typhimurium [17]
  Activity: 26
Salmonella typhimurium [18]
  Activity: 25
Salmonella typhimurium [19]
  Activity: 28
Salmonella typhimurium [20]
  Activity: 150
Salmonella typhimurium [21]
  Activity: 142
Salmonella typhimurium [22]
  Activity: 125
Salmonella typhimurium [23]
  Activity: 104
Salmonella typhimurium [24]
  Activity: 96

Reference: ChEMBL document CHEMBL1142626, “Insecticidal and mutagenic evaluation of two annonaceous acetogenins” (J Nat Prod, 2000)
